Our source for the Drug metabolism values is ChEMBL document CHEMBL3526048, “In vitro metabolism of rivoglitazone, a novel peroxisome proliferator-activated receptor γ agonist, in rat, monkey, and human liver microsomes and freshly isolated hepatocytes” (Drug Metab Dispos, 2011).

Data set [1] deals with T1, UDP-glucuronosyltransferase 2B17 (Homo sapiens, UniProt O75795).
T1 sequence (O75795 whole entry): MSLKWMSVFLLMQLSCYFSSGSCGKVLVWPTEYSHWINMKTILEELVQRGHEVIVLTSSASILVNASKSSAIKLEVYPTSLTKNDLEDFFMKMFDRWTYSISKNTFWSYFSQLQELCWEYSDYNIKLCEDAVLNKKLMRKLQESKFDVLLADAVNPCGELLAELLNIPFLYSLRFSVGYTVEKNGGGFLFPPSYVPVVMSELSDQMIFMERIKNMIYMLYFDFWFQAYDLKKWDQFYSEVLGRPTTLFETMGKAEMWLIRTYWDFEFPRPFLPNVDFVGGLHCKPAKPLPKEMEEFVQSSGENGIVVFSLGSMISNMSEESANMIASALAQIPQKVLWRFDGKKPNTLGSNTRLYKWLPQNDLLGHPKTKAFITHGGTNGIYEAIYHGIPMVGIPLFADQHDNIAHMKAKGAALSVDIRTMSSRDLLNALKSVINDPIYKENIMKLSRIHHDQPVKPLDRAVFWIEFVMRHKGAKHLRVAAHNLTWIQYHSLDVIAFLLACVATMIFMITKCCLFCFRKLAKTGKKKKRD
Nature of the data set: Activity of human UGT2B17 expressed in microsomes isolated from baculovirus infected insect cell assessed as enzyme-mediated 2-mercapto-3-(4-((6-methoxy-1-methyl-1H-benzo[d]imidazol-2-yl)methoxy)phenyl)propanoic acid formation at 20 uM after 4 hrs by radio-HPLC/LC-MS/MS analysis in presence of UDPGA. Type of data set: ADME.

A short description of data set [2]: Drug metabolism in human hepatocytes assessed as formation of 2-mercapto-3-(4-((6-methoxy-1-methyl-1H-benzo[d]imidazol-2-yl)methoxy)phenyl)propanoic acid at 30 uM after 3 hrs by radio-HPLC/LC-MS/MS analysis in presence of UDPGA, UDPGA/SAM and NADPH-generating system. Type of data set: ADME, cell-based, Hepatocyte.
A short description of data set [3]: Drug metabolism in human hepatocytes assessed as formation of (2S,3S,4S,5R,6R)-3,4,5-trihydroxy-6-(5-(4-((6-methoxy-1-methyl-1H-benzo[d]imidazol-2-yl)methoxy)benzyl)-2,4-dioxothiazolidin-3-yl)tetrahydro-2H-pyran-2-carboxylic acid at 30 uM after 3 hrs by radio-HPLC/LC-MS/MS analysis in presence of UDPGA and UDPGA/SAM. It is filed as ADME, cell-based, Hepatocyte.

Another data set addresses T2, Cytochrome P450 2C8 (Homo sapiens, UniProt P10632).
T2 sequence (P10632 whole entry): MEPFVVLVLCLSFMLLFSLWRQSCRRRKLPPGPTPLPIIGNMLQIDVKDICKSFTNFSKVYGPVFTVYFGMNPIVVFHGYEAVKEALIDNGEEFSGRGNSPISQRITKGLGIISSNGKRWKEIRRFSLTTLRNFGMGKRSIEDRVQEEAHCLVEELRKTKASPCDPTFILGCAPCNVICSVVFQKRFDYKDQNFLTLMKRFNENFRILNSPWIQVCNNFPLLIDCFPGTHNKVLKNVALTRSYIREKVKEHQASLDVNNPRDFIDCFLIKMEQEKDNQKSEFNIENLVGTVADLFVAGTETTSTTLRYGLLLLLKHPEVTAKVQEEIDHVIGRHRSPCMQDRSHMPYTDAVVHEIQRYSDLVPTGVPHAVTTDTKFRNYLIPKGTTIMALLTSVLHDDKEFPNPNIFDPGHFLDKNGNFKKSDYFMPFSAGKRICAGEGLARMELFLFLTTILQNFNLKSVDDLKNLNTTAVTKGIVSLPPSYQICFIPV
In words: Activity of human CYP2C8 expressed in microsomes isolated from baculovirus infected insect cell assessed as enzyme-mediated 5-hydroxy-5-(4-((6-methoxy-1-methyl-1H-benzo[d]imidazol-2-yl)methoxy)benzyl)thiazolidine-2,4-dione formation at 20 uM after 2 hrs by radio-HPLC/LC-MS/MS analysis in presence of NADPH-generating system and NADPH-generating system/SAM. It is filed as ADME. Summed up:
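Baculovirus/insect-cell microsomes expressing single human CYPs, 1 mg/ml protein, with 50 mM potassium phosphate (pH 7.4) or 100 mM Tris-HCl (pH 7.5). NADPH-generating system: 2 mM NADP⁺, 20 mM glucose 6-phosphate, 2 units/ml G6PDH, 10 mM MgCl₂. [¹⁴C]rivoglitazone at 20 μM, 2 h at 37°C with shaking. Control used insect-cell control supersomes. Stopped with acetonitrile; supernatant concentrated under nitrogen; metabolites analysed by radio-HPLC, LC-MS and LC-MS/MS.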

A further data set concerns Liver microsome. Nature of the data set: Drug metabolism in human liver microsomes assessed as formation of 2-amino-3-((1-carboxy-2-(4-((6-methoxy-1-methyl-1H-benzo[d]imidazol-2-yl)methoxy)phenyl)ethyl)disulfanyl)propanoic acid at 20 uM by radio-HPLC/LC-MS/MS analysis. Type of data set: ADME.
Another data set concerns the target Cytochrome P450 2D6 (Homo sapiens, UniProt P10635). In words: Activity of human CYP2D6 expressed in microsomes isolated from baculovirus infected insect cell assessed as enzyme-mediated 5-(4-((6-hydroxy-1-methyl-1H-benzo[d]imidazol-2-yl)methoxy)benzyl)thiazolidine-2,4-dione formation at 20 uM after 2 hrs by radio-HPLC/LC-MS/MS analysis in presence of NADPH-generating system and NADPH-generating system/SAM. Type of data set: ADME.

The target of a further data set is Cytochrome P450 3A4 (Homo sapiens, UniProt P08684). Nature of the data set: Activity of human CYP3A4 expressed in microsomes isolated from baculovirus infected insect cell assessed as enzyme-mediated (2S,3S,4S,5R,6R)-3,4,5-trihydroxy-6-(5-(4-((6-methoxy-1-methyl-1H-benzo[d]imidazol-2-yl)methoxy)benzyl)-2,4-dioxothiazolidin-3-yl)tetrahydro-2H-pyran-2-carboxylic acid formation at 20 uM after 2 hrs by radio-HPLC/LC-MS/MS analysis in presence of UDPGA and UDPGA/SAM. It is filed as ADME.

The target in another data set is Cytochrome P450 3A5 (Homo sapiens, UniProt P20815). Nature of the data set: Activity of human CYP3A5 expressed in microsomes isolated from baculovirus infected insect cell assessed as enzyme-mediated 2-amino-3-((1-carboxy-2-(4-((6-methoxy-1-methyl-1H-benzo[d]imidazol-2-yl)methoxy)phenyl)ethyl)disulfanyl)propanoic acid formation at 20 uM after 2 hrs by radio-HPLC/LC-MS/MS analysis. It is filed as ADME. The procedure, abridged:
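Baculovirus-insect-cell microsomes expressing the human CYP (1 mg/ml protein) were incubated with [14C]rivoglitazone (20 μM) in 50 mM potassium phosphate (pH 7.4) or 100 mM Tris-HCl (pH 7.5) with an NADPH-generating system (2 mM NADP+, 20 mM glucose 6-phosphate, 2 units/ml G6PDH, 10 mM MgCl2) for 2 h at 37°C. Insect-cell control supersomes served as the control. Reactions were stopped with acetonitrile, and the concentrated supernatants were analysed by radio-HPLC, LC-MS and LC-MS/MS.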

Data set [4] is described as follows: Drug metabolism in monkey hepatocytes assessed as formation of 3-(4-((6-methoxy-1-methyl-1H-benzo[d]imidazol-2-yl)methoxy)phenyl)-2-(methylsulfinyl)propanamide at 30 uM after 3 hrs by radio-HPLC/LC-MS/MS analysis in presence of NADPH-generating system/SAM. Particulars: cynomolgus monkey.

Sequence of Cytochrome P450 3A4 (P08684 whole entry): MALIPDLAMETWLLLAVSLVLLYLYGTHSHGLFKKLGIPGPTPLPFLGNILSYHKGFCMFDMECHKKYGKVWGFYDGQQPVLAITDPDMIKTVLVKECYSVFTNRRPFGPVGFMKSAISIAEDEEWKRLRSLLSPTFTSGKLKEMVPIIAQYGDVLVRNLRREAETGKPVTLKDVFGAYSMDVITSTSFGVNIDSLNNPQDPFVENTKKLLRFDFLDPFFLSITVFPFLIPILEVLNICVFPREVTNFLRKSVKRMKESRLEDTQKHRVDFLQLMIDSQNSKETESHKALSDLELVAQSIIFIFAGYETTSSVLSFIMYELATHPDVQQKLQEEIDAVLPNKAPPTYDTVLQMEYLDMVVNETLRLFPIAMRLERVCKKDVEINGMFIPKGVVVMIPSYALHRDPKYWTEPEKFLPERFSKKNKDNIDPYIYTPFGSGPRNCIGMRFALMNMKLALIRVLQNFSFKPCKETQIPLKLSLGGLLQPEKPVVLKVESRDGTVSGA
Sequence of Cytochrome P450 3A5 (P20815 whole entry): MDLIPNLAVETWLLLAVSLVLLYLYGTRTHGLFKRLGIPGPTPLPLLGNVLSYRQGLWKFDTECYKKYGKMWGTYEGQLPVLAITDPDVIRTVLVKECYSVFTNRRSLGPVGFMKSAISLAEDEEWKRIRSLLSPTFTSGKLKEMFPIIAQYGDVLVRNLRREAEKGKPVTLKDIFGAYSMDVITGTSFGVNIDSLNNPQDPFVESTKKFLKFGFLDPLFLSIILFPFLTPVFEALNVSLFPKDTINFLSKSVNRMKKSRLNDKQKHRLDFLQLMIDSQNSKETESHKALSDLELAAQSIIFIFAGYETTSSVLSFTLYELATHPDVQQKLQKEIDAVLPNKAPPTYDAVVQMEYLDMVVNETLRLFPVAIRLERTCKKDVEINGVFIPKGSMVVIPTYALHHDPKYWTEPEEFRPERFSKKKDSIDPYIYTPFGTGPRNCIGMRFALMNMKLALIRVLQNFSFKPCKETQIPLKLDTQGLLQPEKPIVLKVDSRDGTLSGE
Sequence of Cytochrome P450 2D6 (P10635 whole entry): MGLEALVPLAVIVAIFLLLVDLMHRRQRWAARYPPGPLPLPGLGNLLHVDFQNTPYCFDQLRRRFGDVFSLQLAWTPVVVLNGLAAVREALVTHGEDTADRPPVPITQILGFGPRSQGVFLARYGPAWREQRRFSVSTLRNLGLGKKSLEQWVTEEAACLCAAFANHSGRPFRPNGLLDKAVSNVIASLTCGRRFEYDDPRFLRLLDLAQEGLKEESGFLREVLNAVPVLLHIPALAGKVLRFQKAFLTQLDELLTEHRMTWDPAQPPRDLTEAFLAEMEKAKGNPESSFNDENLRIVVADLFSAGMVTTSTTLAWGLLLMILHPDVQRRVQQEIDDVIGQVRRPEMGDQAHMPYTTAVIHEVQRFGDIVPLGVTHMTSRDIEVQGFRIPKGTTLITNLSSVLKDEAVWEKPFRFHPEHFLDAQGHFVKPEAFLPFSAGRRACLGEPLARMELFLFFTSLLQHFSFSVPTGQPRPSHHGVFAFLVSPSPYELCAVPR

Consider `COc1ccc2nc(COc3ccc(C[14CH]4SC(=O)NC4=O)cc3)n(C)c2c1.Cl` (racemic), for which the Drug metabolism entry is “metabolite_not_detected” in data set [1]; “metabolite_not_detected” in [2]; “metabolite_detected” in data set [3]; “metabolite_detected” at Cytochrome P450 2C8; “metabolite_not_detected” in the data set on Liver microsome; “metabolite_detected” on Cytochrome P450 2D6. Further, the Drug metabolism result (at Cytochrome P450 3A4; at Cytochrome P450 3A5; in data set [4]) was “metabolite_not_detected” each time.
